Activity calls are given as the source filed them. No cut-off for these calls is given here.
What was measured:
Plasmodium falciparum = assay: Antiparasitic activity against Plasmodium falciparum K1; assay type: functional, organism-based
Summary of the method: (§1)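 Compounds tested in vitro as hydrochloride salts against Plasmodium falciparum K1 or Trypanosoma brucei rhodesiense STIB900.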

[1] = tested on: Trypanosoma brucei rhodesiense; assay: Antiparasitic activity against Trypanosoma brucei rhodesiense STIB900; assay type: functional, organism-based; summary of the method: as §1
L6 = assay: Cytotoxicity against rat L6 cells; assay type: cell-based
Summary of the method: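 Cultured L6 rat myoblast cells were used to measure IC50 cytotoxicity.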

[2] = Selectivity index, ratio of IC50 for rat L6 cells to IC50 for Plasmodium falciparum K1; assay type: toxicity, cell-based; conditions: L6 cells versus Plasmodium falciparum K1, read-out: Ratio IC50
Summary of the method: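 Selectivity index is IC50 for L6 rat myoblasts divided by IC50 for P. falciparum K1. Both IC50s were measured in vitro.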

[3] = Selectivity index, ratio of IC50 for rat L6 cells to IC50 for Trypanosoma brucei rhodesiense STIB900; assay type: toxicity, cell-based; conditions: L6 cells versus Trypanosoma brucei rhodesiense STIB900, read-out: Ratio IC50
Summary of the method: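 Selectivity index is IC50 for L6 rat myoblasts divided by IC50 for T. b. rhodesiense STIB900. Both IC50s were measured in vitro.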

[4] = tested on: Trypanosoma brucei rhodesiense; assay: Antiparasitic activity against Trypanosoma brucei rhodesiense STIB900 infected in mouse assessed as mean relapse day of parasitemia at 5 mg/kg, ip for 4 days; assay type: functional; conditions: route intraperitoneal
Summary of the method: (§2)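 Acute STIB900 mouse model. Hydrochloride salts were given intraperitoneally at 5 mg/kg/day on four consecutive days. Cure is the number of mice surviving and parasite-free on day 60. Relapse is the mean day parasitemia reappears.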

[5] = tested on: Trypanosoma brucei rhodesiense; assay: Antiparasitic activity against Trypanosoma brucei rhodesiense STIB900 infected in mouse assessed as cured at 5 mg/kg, ip for 4 days; assay type: functional, organism-based; parameters: dose 5 mg/kg; summary of the method: as §2
[6] = tested on: Poly(dA-dT)oligonucleotide

Row | Compound | IC50 (Plasmodium falciparum) [µM] | IC50 [1] [µM] | IC50 (L6) [µM] | selectivity ratio [2] | selectivity ratio [3] | Activity [4] [days] | Activity [5] | ΔTm [6] [°C]
1 | Cl.Cl.N=C(N)c1ccc(-c2ccc3[nH]c(-c4ccc(C(=N)N)cc4)nc3c2)cc1 | 0.0037 | 0.004 | 62.4 | 16900 | 15600 | 18 | inactive | > 27
2 | Cl.Cl.N=C(N)c1ccc(-c2ccc3cc(-c4ccc(C(=N)N)s4)[nH]c3c2)cc1 | 0.0111 | 0.004 | 2.2 | 198 | 550 | 17 | – | > 27
3 | Cl.Cl.N=C(N)c1ccc(-c2ccc3[nH]c(-c4ccc(C(=N)N)s4)cc3c2)cc1 | 0.0071 | 0.002 | 9.9 | 1390 | 4950 | 17 | – | 25.5
4 | N=C(N)c1ccc(-c2ccc(-c3ccc(C(=N)N)cc3)o2)cc1 [FURAMIDINE] | – | – | – | – | – | 20 | – | –
5 | N=C(N)c1ccc(-c2ccc(-c3cc4ccc(C(=N)N)cc4[nH]3)cc2)cc1 | 0.0033 | 0.002 | 10.5 | – | – | – | – | > 27
6 | Cl.Cl.N=C(N)c1ccc(-c2ccc3[nH]c(-c4ccc(C(=N)N)cc4)cc3c2)cc1 | 0.0057 | 0.003 | 6.7 | 1180 | 2330 | 20 | – | 23.7
7 | Cl.Cl.N=C(N)c1ccc(-c2ccc3cc(-c4cnccc4C(=N)N)[nH]c3c2)cc1 | 0.0098 | 0.004 | 2.6 | 265 | 650 | 24 | – | > 27
8 | N=C(N)c1ccc(-c2cc3ccc(C(=N)N)cc3[nH]2)cc1 [DAPI] | – | 0.018 | – | – | 48 | 17 | – | > 27
9 | Cl.Cl.N=C(N)c1ccc(-c2ccc3cc(-c4cc(C(=N)N)ccn4)[nH]c3c2)cc1 | 0.018 | 0.005 | 11.6 | 644 | 2320 | 24 | – | > 27
10 | N=C(N)c1ccc(-c2ccc(-c3nc4ccc(C(=N)N)cc4[nH]3)cc2)cc1 | 0.0005 | 0.0077 | 17 | 34000 | – | – | – | > 27
11 | Cl.Cl.N=C(N)c1ccc(-c2ccc3cc(-c4ccc(C(=N)N)cc4)[nH]c3c2)cc1 | 0.0052 | 0.003 | 3.4 | 653 | 1130 | 20 | inactive | > 27
12 | N=C(N)c1ccc(OCCCCCOc2ccc(C(=N)N)cc2)cc1 [PENTAMIDINE] | – | – | 46 | – | – | 20 | – | –
13 | Cl.Cl.Cn1c(-c2ccc(C(=N)N)cc2)nc2cc(-c3ccc(C(=N)N)cc3)ccc21 | 0.0013 | 0.015 | > 169 | > 130000 | > 11300 | 11 | inactive | 11.2
14 | Cl.Cl.N=C(N)c1ccc(-c2ccc3nc(-c4ccc(C(=N)N)cc4)n(O)c3c2)cc1 | 0.018 | 0.484 | 124 | 6890 | 256 | 8 | inactive | 12.2
15 | Cl.Cl.N=C(N)c1ccc(-c2ccc3cc(-c4ccc(C(=N)N)o4)[nH]c3c2)cc1 | 0.0125 | 0.017 | 9.2 | 736 | 541 | 18 | inactive | 24.9
